Calls of active or inactive are those of the source. The rule behind the calls is not given here.
Columns and labels:
[1] = system: Mus musculus; test: Protective index, ratio of TD50 for ip dosed albino CF1 mouse to ED50 for ip dosed albino CF1 mouse; format: functional
In short: (§1)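 Protective index was calculated as TD50/ED50 for the same species and route: mouse ip (rotorod TD50, MES ED50) and rat po.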

[2] = Behavioral toxicity in po dosed albino Sprague-Dawley rat; format: organism-based; conditions: in vivo
In short: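 Behavioral toxicity was recorded as observed effects in rats after oral administration, within the NINDS ASP screen.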

[3] = system: Rattus norvegicus; test: Protective index, ratio of TD50 for po dosed albino Sprague-Dawley rat to ED50 for po dosed albino Sprague-Dawley rat; format: functional; in short: as §1
[4] = system: Mus musculus; test: Anticonvulsant activity against subcutaneous metrazole-induced seizures in albino CF1 mouse at 300 mg/kg, ip after 0.5 hrs; format: functional, organism-based; parameters: dose 300 mg/kg
In short: (§2)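 Subcutaneous Metrazol seizure test under the NINDS ASP, using ip dosing to mice, typically at 300 mg/kg. Protection was assessed at 0.5 and 4 h.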

[5] = system: Rattus norvegicus; test: Anticonvulsant activity against subcutaneous metrazole-induced seizures in albino Sprague-Dawley rat at 300 mg/kg, ip after 0.5 hrs; format: functional, organism-based; parameters: dose 300 mg/kg
[6] = system: Mus musculus; test: Anticonvulsant activity against subcutaneous metrazole-induced seizures in albino CF1 mouse at 300 mg/kg, ip after 4 hrs; format: functional, organism-based; parameters: dose 300 mg/kg; in short: as §2
[7] = system: Rattus norvegicus; test: Anticonvulsant activity against subcutaneous metrazole-induced seizures in albino Sprague-Dawley rat at 300 mg/kg, ip after 4 hrs; format: functional, organism-based; parameters: dose 300 mg/kg
[8] = system: Mus musculus; test: Anticonvulsant activity in ip dosed albino CF1 mouse seizure model assessed as protection against hind limb extension by MES test; format: functional; conditions: albino CF1, Hindlimb
In short: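 Maximal electroshock seizure test run by the NINDS ASP (Stables and Kupferberg procedures). Compounds were given intraperitoneally to mice, and the ED50 for seizure protection is reported in mg/kg.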

[9] = Neurological toxicity in ip dosed albino CF1 mouse assessed as neurological impairment by rotarod test; format: organism-based; conditions: in vivo
In short: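 Neurological impairment was measured with the rotorod test in mice dosed intraperitoneally. The median dose (TD50, mg/kg) was determined only for compounds with significant MES activity.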

[10] = system: Rattus norvegicus; test: Anticonvulsant activity in po dosed albino Sprague-Dawley rat seizure model assessed as protection against hind limb extension by MES test; format: functional; conditions: Hindlimb
In short: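 MES seizure protection was tested in Sprague Dawley rats dosed orally, through the NINDS ASP. The ED50 is expressed in mg/kg.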

[11] = system: Rattus norvegicus; test: Anticonvulsant activity against in ip dosed albino Sprague-Dawley rat hippocampal kindled seizure model assessed as after-discharge duration after 0.5 hrs; format: functional, Hippocampus
In short: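 Rats were given compounds intraperitoneally in the rapid hippocampal kindling model under the NINDS ASP. Racine seizure score and after-discharge duration (sec) were recorded before and after dosing. Where determined, ED50 (mg/kg) is given with an interval.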

SMILES	PI [1]	TD50 [2]	PI [3]	Activity [4]	Activity [5]	Activity [6]	Activity [7]	ED50 [8]	TD50 [9]	ED50 [10]	Time [11]
COC[C@@H](NC(C)=O)C(=O)NCc1ccc(F)cc1	6.7	125 mg/kg	>48	inactive	inactive	inactive	inactive				
COC[C@@H](NC(C)=O)C(=O)NCc1ccccc1OC(F)(F)F		> 500 mg/kg	>22	inactive	inactive	inactive	inactive	30 mg/kg	100 mg/kg	23 mg/kg	
C=Cc1ccc(CNC(=O)[C@@H](COC)NC(C)=O)cc1	4.6		>20	inactive	inactive	inactive	inactive	3.5 mg/kg	16 mg/kg	7.6 mg/kg	0 s
COC[C@@H](NC(C)=O)C(=O)NCc1cccc(F)c1	6.7	> 400 mg/kg	>58	inactive	inactive	inactive	inactive				
CCCc1ccc(CNC(=O)[C@@H](COC)NC(C)=O)cc1	1.5	> 30 mg/kg		inactive	inactive	inactive	inactive	8.5 mg/kg	13 mg/kg	< 30 mg/kg	
COC[C@@H](NC(C)=O)C(=O)NCc1ccccc1 [LACOSAMIDE]	6	> 500 mg/kg	>130	inactive	inactive	inactive	inactive				0 s
COC[C@@H](NC(C)=O)C(=O)NCc1ccc(C)cc1	3	> 500 mg/kg	>62	inactive	inactive	inactive	inactive	11 mg/kg	31 mg/kg	8.1 mg/kg	
COCC#Cc1ccc(CNC(=O)[C@@H](COC)NC(C)=O)cc1	1.5	100 mg/kg	5.5	inactive	inactive	inactive	inactive	10 mg/kg	15 mg/kg	18 mg/kg	
COC[C@@H](NC(C)=O)C(=O)NCc1ccc(NC(=O)C(F)(F)F)cc1		> 30 mg/kg		inactive	inactive	inactive	inactive	> 300 mg/kg	100 mg/kg	> 30 mg/kg	
COC[C@H](NC(C)=O)C(=O)NCc1ccc(N=[N+]=[N-])cc1		> 30 mg/kg		inactive	inactive	inactive	inactive	100 mg/kg	> 300 mg/kg		
COC[C@@H](NC(C)=O)C(=O)NCc1ccc(OC)cc1		> 500 mg/kg	>18	inactive	inactive	inactive	inactive	30 mg/kg	100 mg/kg	28 mg/kg	
COC[C@H](NC(C)=O)C(=O)NCc1ccccc1		> 30 mg/kg		inactive	inactive	inactive	inactive		> 300 mg/kg		
COC[C@H](NC(C)=O)C(=O)NCc1ccc(C#C[Si](C)(C)C)cc1		> 30 mg/kg		inactive	inactive	inactive	inactive	30 mg/kg	100 mg/kg	> 30 mg/kg	
COC[C@@H](NC(C)=O)C(=O)NCc1ccc(C#N)cc1	>3.3	> 30 mg/kg		inactive	inactive	inactive	inactive	150 mg/kg	> 500 mg/kg	> 30 mg/kg	
COC[C@@H](NC(C)=O)C(=O)NCc1ccccc1F		> 30 mg/kg	>2.7	inactive	inactive	inactive	inactive	10 mg/kg	100 mg/kg	11 mg/kg	
